This note sets out measurements from ChEMBL document CHEMBL2046325, “Synthesis and SAR-study for novel arylpiperazine derivatives of 5-arylidenehydantoin with α₁-adrenoceptor antagonistic properties” (Bioorg Med Chem, 2012).

Assay [1] has as its target T1, Adrenergic receptor alpha-1 (Rattus norvegicus, UniProt P15823+P23944+P43140).
T1 sequence (P15823 whole entry): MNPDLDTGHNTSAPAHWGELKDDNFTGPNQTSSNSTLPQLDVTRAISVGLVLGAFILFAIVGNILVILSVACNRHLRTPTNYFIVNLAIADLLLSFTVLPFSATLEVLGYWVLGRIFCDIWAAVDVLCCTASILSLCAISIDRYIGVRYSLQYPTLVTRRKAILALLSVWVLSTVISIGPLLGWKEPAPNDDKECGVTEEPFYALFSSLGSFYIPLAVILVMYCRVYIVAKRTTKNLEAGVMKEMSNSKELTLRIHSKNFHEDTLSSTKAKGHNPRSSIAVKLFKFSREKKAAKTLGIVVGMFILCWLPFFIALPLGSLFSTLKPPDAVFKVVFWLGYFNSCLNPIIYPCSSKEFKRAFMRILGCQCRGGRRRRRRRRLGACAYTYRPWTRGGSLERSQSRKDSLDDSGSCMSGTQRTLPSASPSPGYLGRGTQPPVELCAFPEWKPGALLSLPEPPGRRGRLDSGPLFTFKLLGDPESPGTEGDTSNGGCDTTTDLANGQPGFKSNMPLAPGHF
T1 sequence (P23944 whole entry): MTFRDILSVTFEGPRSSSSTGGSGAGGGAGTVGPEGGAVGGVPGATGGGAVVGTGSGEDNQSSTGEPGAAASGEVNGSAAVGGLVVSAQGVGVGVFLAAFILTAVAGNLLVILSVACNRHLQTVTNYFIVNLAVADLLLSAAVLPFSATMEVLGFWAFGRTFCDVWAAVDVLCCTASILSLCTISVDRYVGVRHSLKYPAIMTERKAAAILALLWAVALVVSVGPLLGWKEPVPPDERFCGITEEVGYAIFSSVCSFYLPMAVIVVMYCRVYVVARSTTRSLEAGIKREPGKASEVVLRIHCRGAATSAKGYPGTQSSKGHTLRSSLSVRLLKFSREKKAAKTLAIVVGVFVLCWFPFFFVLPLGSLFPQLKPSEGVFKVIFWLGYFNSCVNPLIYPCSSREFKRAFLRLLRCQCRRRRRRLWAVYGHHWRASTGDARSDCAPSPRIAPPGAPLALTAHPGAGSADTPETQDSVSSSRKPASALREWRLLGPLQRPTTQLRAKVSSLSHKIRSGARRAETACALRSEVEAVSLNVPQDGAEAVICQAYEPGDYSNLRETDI
T1 sequence (P43140 whole entry): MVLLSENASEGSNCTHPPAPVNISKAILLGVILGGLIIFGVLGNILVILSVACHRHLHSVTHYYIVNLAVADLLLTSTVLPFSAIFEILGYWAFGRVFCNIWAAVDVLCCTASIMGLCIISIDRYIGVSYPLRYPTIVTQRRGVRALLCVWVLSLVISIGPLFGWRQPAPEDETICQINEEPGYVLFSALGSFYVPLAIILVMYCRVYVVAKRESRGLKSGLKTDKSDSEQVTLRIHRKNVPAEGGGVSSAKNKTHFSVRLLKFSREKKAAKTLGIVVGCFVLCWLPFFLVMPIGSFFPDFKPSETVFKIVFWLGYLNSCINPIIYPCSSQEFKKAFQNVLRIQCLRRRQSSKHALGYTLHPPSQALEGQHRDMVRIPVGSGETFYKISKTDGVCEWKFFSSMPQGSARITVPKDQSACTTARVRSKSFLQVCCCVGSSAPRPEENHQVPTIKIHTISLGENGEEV
As to the kind of experiment: Displacement of [3H]prazosin from alpha1 adrenoceptor in rat cerebral cortex after 30 mins by beta scintillation counting. It counts as tissue-based. In a few lines: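 Rat cerebral cortex homogenized in 50 mM Tris-HCl, pH 7.6, centrifuged twice at 20000 × g and resuspended at 10 mg wet weight/ml. Tissue incubated with [3H]-prazosin (19.5 Ci/mmol) and test compound for 30 min at 25 °C. Samples filtered on GF/B and counted by scintillation; three-parameter logistic fit of percent binding.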

For assay [2], the target named is Adrenergic receptor alpha-1 (Rattus norvegicus) (UniProt P15823+P23944+P43140). The experiment in a line: Antagonist activity at alpha1 adrenoceptor in Wistar rat denuded thoracic aorta rings assessed as inhibition of phenylephrine-induced contraction after 20 mins. It counts as functional, tissue-based. In a few lines:
(§1)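 Male Wistar rats (200-350 g) anaesthetised with thiopental sodium (75 mg/kg ip). Endothelium-denuded thoracic aortic rings, about 4 mm, held in Krebs-Henseleit at 37 °C, pH 7.4, gassed O2/CO2 19:1. Cumulative phenylephrine curves run over 3×10⁻⁹–3×10⁻⁶ M, before and after 20 min with one antagonist concentration per ring (3–4 levels), 60 min recovery between curves. Schild pA2 used if slope is unity, otherwise pKB; ≥5 experiments.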

Assay [3] has as its target T1, Adrenergic receptor alpha-1. The experiment in a line: Competitive antagonist activity at alpha1 adrenoceptor in Wistar rat denuded thoracic aorta rings assessed as inhibition of phenylephrine-induced contractions after 20 mins. It counts as functional, tissue-based. In a few lines:
as §1

For the molecule `COc1ccc(/C=C2\NC(=O)N(CC(O)CN3CCN(c4ccccc4OC)CC3)C2=O)c(OC)c1.Cl` (racemic), the Ki (usually the dissociation constant of the complex between target and ligand, obtained from inhibition or displacement) in assay [1] was 0.0522 µM. For the same molecule, in assay [2], the inhibition result is “Dose-dependent effect” and the pKb (as a rule, the negative decadic logarithm of the Kb, by convention in mol/L) was 8.95.

Regarding `COc1ccccc1N1CCN(CC(O)CN2C(=O)N/C(=C\c3ccc(N(C)C)cc3)C2=O)CC1.Cl` (racemic), the Ki in assay [1] amounted to 0.8349 µM.

`CCOc1ccccc1N1CCN(CC(O)CN2C(=O)N/C(=C\c3ccc(N(C)C)cc3)C2=O)CC1.Cl` (racemic) yielded a Ki in assay [1] of 8.7 µM.

In assay [1], `COc1ccccc1N1CCN(CC(O)CN2C(=O)N/C(=C\c3ccc(Cl)cc3)C2=O)CC1.Cl` (racemic) returned a Ki of 0.0863 µM. Also, in assay [2], the inhibition result is “Dose-dependent effect” and the pKb was determined as 7.58.

Consider `COc1cccc(/C=C2\NC(=O)N(CC(O)CN3CCN(c4ccccc4)CC3)C2=O)c1OC.Cl` (racemic), for which the inhibition constant (Ki) in assay [1] was found to be 0.3188 µM.

`COc1ccccc1N1CCN(CC(O)CN2C(=O)N/C(=C\c3ccccc3)C2=O)CC1.Cl` (racemic) showed a Ki in assay [1] of 0.2859 µM.

Turning to `Cl.O=C1N/C(=C\c2ccc(Cl)cc2)C(=O)N1CC(O)CN1CCN(c2ccccc2)CC1` (racemic), the Ki in assay [1] stood at 3.7 µM.

In turn, `COc1ccc(/C=C2\NC(=O)N(CC(O)CN3CCN(c4ccccc4OC)CC3)C2=O)cc1OC.Cl` (racemic) registered a Ki in assay [1] of 0.0445 µM. Further, the pA2 (in general, the negative logarithm of the molar antagonist concentration that doubles the agonist concentration needed for the same response) in assay [3] was determined as 7.56. The inhibition result in assay [2] is “Dose-dependent effect”.

`CCOc1ccccc1N1CCN(CC(O)CN2C(=O)N/C(=C\c3ccccc3)C2=O)CC1.Cl` (racemic): the Ki in assay [1] turned out to be 0.0914 µM. For the same molecule, in assay [2], the inhibition entry is “Dose-dependent effect” and the pKb amounted to 7.66.

`COc1ccccc1N1CCN(CC(O)CN2C(=O)N/C(=C\c3cccc(OC)c3OC)C2=O)CC1.Cl` (racemic) had a Ki in assay [1] of 0.07 µM. Moreover, the pA2 in assay [3] was found to be 7.55. Besides, in assay [2], the inhibition result was “Dose-dependent effect”.

Consider `COc1ccc(/C=C2\NC(=O)N(CC(O)CN3CCN(c4ccccc4)CC3)C2=O)cc1OC.Cl` (racemic), for which the Ki in assay [1] amounted to 0.1976 µM.

On to `CCOc1ccccc1N1CCN(CC(O)CN2C(=O)N/C(=C\c3cccc(OC)c3OC)C2=O)CC1.Cl` (racemic), for which, in assay [1], the Ki amounted to 0.0721 µM. For the same molecule, in assay [2], the inhibition entry was “Dose-dependent effect” and the pKb amounted to 7.53.

With `CCOc1ccccc1N1CCN(CC(O)CN2C(=O)N/C(=C\c3ccc(OC)cc3OC)C2=O)CC1.Cl` (racemic), the Ki in assay [1] came out at 0.231 µM.

`CCOc1ccccc1N1CCN(CC(O)CN2C(=O)N/C(=C\c3ccc(Cl)cc3)C2=O)CC1.Cl` (racemic) returned a Ki in assay [1] of 0.0591 µM. Moreover, in assay [2], the inhibition entry is “Dose-dependent effect” and the pKb turned out to be 9.01.
